Reference: ChEMBL document CHEMBL3877264, “Quinolidene-rhodanine conjugates: Facile synthesis and biological evaluation” (Eur J Med Chem, 2017)
Converted amounts (≈) assume the structure as drawn.

Assays:
Assay type in all cases: functional
Staphylococcus aureus [1] = experiment: Growth inhibition of Staphylococcus aureus NCIM 2010 at 30 ug/ml measured after 12 hrs relative to control; details: NCIM 2010, 12 h, read-out: GI
In short: (§1)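 Bacteria grown in LB at 37 °C and 180 rpm to OD 1. Compounds added to wells, then 0.1% inoculum of 1 OD culture (620 nm). Growth read as OD at 620 nm after 8 h for gram-negative and after 12 h for gram-positive strains.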

Bacillus subtilis [2] = experiment: Growth inhibition of Bacillus subtilis NCIM 2079 at 30 ug/ml measured after 12 hrs relative to control; details: NCIM 2079, 12 h, read-out: GI; in short: as §1
Staphylococcus aureus [3] = experiment: Growth inhibition of Staphylococcus aureus NCIM 2010 at 10 ug/ml measured after 12 hrs relative to control; details: NCIM 2010, 12 h, read-out: GI; in short: as §1
Staphylococcus aureus [4] = experiment: Growth inhibition of Staphylococcus aureus NCIM 2010 at 3 ug/ml measured after 12 hrs relative to control; details: NCIM 2010, 12 h, read-out: GI; in short: as §1
Bacillus subtilis [5] = experiment: Growth inhibition of Bacillus subtilis NCIM 2079 at 10 ug/ml measured after 12 hrs relative to control; details: NCIM 2079, 12 h, read-out: GI; in short: as §1
Bacillus subtilis [6] = experiment: Growth inhibition of Bacillus subtilis NCIM 2079 at 3 ug/ml measured after 12 hrs relative to control; details: NCIM 2079, 12 h, read-out: GI; in short: as §1
Escherichia coli [7] = experiment: Growth inhibition of Escherichia coli NCIM 2688 at 30 ug/ml measured after 8 hrs relative to control; details: NCIM 2688, 8 h, read-out: GI; in short: as §1
Escherichia coli [8] = experiment: Growth inhibition of Escherichia coli NCIM 2688 at 10 ug/ml measured after 8 hrs relative to control; details: NCIM 2688, 8 h, read-out: GI; in short: as §1
Escherichia coli [9] = experiment: Growth inhibition of Escherichia coli NCIM 2688 at 3 ug/ml measured after 8 hrs relative to control; details: NCIM 2688, 8 h, read-out: GI; in short: as §1
Pseudomonas fluorescens [10] = experiment: Growth inhibition of Pseudomonas fluorescens NCIM 2036 at 30 ug/ml measured after 8 hrs relative to control; details: NCIM 2036, 8 h, read-out: GI; in short: as §1
Pseudomonas fluorescens [11] = experiment: Growth inhibition of Pseudomonas fluorescens NCIM 2036 at 10 ug/ml measured after 8 hrs relative to control; details: NCIM 2036, 8 h, read-out: GI; in short: as §1
Pseudomonas fluorescens [12] = experiment: Growth inhibition of Pseudomonas fluorescens NCIM 2036 at 3 ug/ml measured after 8 hrs relative to control; details: NCIM 2036, 8 h, read-out: GI; in short: as §1
Escherichia coli [13] = experiment: Antibacterial activity against Escherichia coli NCIM 2688 measured after 8 hrs; details: NCIM 2688, 8 h; in short: as §1
Pseudomonas fluorescens [14] = experiment: Antibacterial activity against Pseudomonas fluorescens NCIM 2036 measured after 8 hrs; details: NCIM 2036, 8 h; in short: as §1
Staphylococcus aureus [15] = experiment: Antibacterial activity against of Staphylococcus aureus NCIM 2010 measured after 12 hrs; details: NCIM 2010, 12 h; in short: as §1
Bacillus subtilis [16] = experiment: Antibacterial activity against Bacillus subtilis NCIM 2079 measured after 12 hrs; details: NCIM 2079, 12 h; in short: as §1
[17] = test system: Mycobacterium tuberculosis; experiment: Growth inhibition of Mycobacterium bovis BCG ATCC 35743 at dormant stage at 30 ug/ml measured after 12 days by nitrate reductase dye based two fold dilution method relative to control; details: BCG str. ATCC 35743, 288 h, read-out: GI
In short: (§2)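 M. bovis BCG was grown in Dubos medium and assayed in Mycobacterium pheli minimal medium (pH 6.6), with compounds from DMSO stocks. Incubation lasted 8 days for active and 12 days for dormant cultures. Viability was read by nitrate reductase at 540 nm against cell-free blanks, with vehicle set as 100% growth. Primary screen was at 30, 10 and 3 µg/ml, in triplicate, mean ± SD. MIC was taken from dose-response curves.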

[18] = test system: Mycobacterium tuberculosis; experiment: Growth inhibition of Mycobacterium bovis BCG ATCC 35743 at dormant stage at 10 ug/ml measured after 12 days by nitrate reductase dye based two fold dilution method relative to control; details: BCG str. ATCC 35743, 288 h, read-out: GI; in short: as §2
[19] = test system: Mycobacterium tuberculosis; experiment: Growth inhibition of Mycobacterium bovis BCG ATCC 35743 at dormant stage at 3 ug/ml measured after 12 days by nitrate reductase dye based two fold dilution method relative to control; details: BCG str. ATCC 35743, 288 h, read-out: GI; in short: as §2
[20] = test system: Mycobacterium tuberculosis; experiment: Growth inhibition of Mycobacterium bovis BCG ATCC 35743 at active stage measured after 8 days by nitrate reductase dye based two fold dilution method; details: BCG str. ATCC 35743, 192 h; in short: as §2
[21] = test system: Mycobacterium tuberculosis; experiment: Growth inhibition of Mycobacterium tuberculosis H37Ra ATCC 25177 at dormant stage measured after 12 days by XTT dye based two fold dilution method; details: H37Ra ATCC 25177, 288 h
In short: (§3)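 MTB H37Ra was grown in Dubos medium, then exposed in Mycobacterium pheli minimal medium (pH 6.6) to compounds dissolved in DMSO. The assay ended on day 8 (active) or day 12 (dormant). Viable cells were measured by XTT reduction menadione assay at 470 nm, blank-corrected, relative to vehicle control. Triplicates were expressed as mean ± SD. MIC came from dose-response curves.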

[22] = test system: Mycobacterium tuberculosis; experiment: Growth inhibition of Mycobacterium bovis BCG ATCC 35743 at dormant stage measured after 12 days by nitrate reductase dye based two fold dilution method; details: BCG str. ATCC 35743, 288 h; in short: as §2
[23] = test system: Mycobacterium tuberculosis; experiment: Growth inhibition of Mycobacterium tuberculosis H37Ra ATCC 25177 at active stage measured after 8 days by XTT dye based two fold dilution method; details: H37Ra ATCC 25177, 192 h; in short: as §3
Candida albicans = experiment: Antifungal activity against Candida albicans NCIM 3471 by standard agar method
In short: (§4)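 MICs determined by standard agar method; DMSO as solvent control.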

Aspergillus flavus = experiment: Antifungal activity against Aspergillus flavus NCIM 539 by standard agar method; in short: as §4
Aspergillus niger = experiment: Antifungal activity against Aspergillus niger NCIM 1196 by standard agar method; in short: as §4
[24] = Antifungal activity against Cryptococcus neoformans NCIM 576 by standard agar method; in short: as §4
[25] = Antifungal activity against Fusarium oxysporum NCIM 1332 by standard agar method; in short: as §4

Structure (SMILES)	inhibition of growth at 30 µg/mL (Staphylococcus aureus [1]) [%]	inhibition of growth at 30 µg/mL (Bacillus subtilis [2]) [%]	inhibition of growth at 10 µg/mL (Staphylococcus aureus [3]) [%]	inhibition of growth at 3 µg/mL (Staphylococcus aureus [4]) [%]	inhibition of growth at 10 µg/mL (Bacillus subtilis [5]) [%]	inhibition of growth at 3 µg/mL (Bacillus subtilis [6]) [%]	inhibition of growth at 30 µg/mL (Escherichia coli [7]) [%]	inhibition of growth at 10 µg/mL (Escherichia coli [8]) [%]	inhibition of growth at 3 µg/mL (Escherichia coli [9]) [%]	inhibition of growth at 30 µg/mL (Pseudomonas fluorescens [10]) [%]	inhibition of growth at 10 µg/mL (Pseudomonas fluorescens [11]) [%]	inhibition of growth at 3 µg/mL (Pseudomonas fluorescens [12]) [%]	MIC (Escherichia coli [13]) [µg/mL]	MIC (Pseudomonas fluorescens [14]) [µg/mL]	MIC (Staphylococcus aureus [15]) [µg/mL]	MIC (Bacillus subtilis [16]) [µg/mL]	inhibition of growth at 30 µg/mL [17] [%]	inhibition of growth at 10 µg/mL [18] [%]	inhibition of growth at 3 µg/mL [19] [%]	IC50 [20] [µg/mL]	other results
COc1ccc2cc(/C=C3\SC(=S)N(CCC(=O)O)C3=O)c(Cl)nc2c1	-17.3	0.458	-12.1	-13	-0.582	-3.95	6.84	13.7	2.29	-33.9	-3.31	-62.2	> 30	> 30	> 30	> 30	11.3	16.9	14.1	> 30	IC90 [20]: > 30 µg/mL; IC50 [21]: > 30 µg/mL; IC90 [21]: > 30 µg/mL; IC50 [22]: > 30 µg/mL; IC90 [22]: > 30 µg/mL; IC50 [23]: > 30 µg/mL; IC90 [23]: > 30 µg/mL; MIC (Candida albicans): 150 µg/mL (≈ 367 µM); MIC (Aspergillus flavus): 100 µg/mL (≈ 245 µM); MIC (Aspergillus niger): 200 µg/mL (≈ 489 µM); MIC [24]: 150 µg/mL (≈ 367 µM)
Cc1cccc2cc(/C=C3\SC(=S)N(CCC(=O)O)C3=O)c(Cl)nc12	-12.1	-5.57	-19.7	-4.02	-5.28	-3.04	10.5	4.27	8.12	16	-2.3	4.57	> 30	> 30	> 30	> 30	24.8	27.9	17.2	> 30	MIC [25]: 100 µg/mL (≈ 255 µM); IC90 [20]: > 30 µg/mL; IC50 [21]: > 30 µg/mL; IC90 [21]: > 30 µg/mL; IC50 [22]: > 30 µg/mL; IC90 [22]: > 30 µg/mL; IC50 [23]: > 30 µg/mL; IC90 [23]: > 30 µg/mL; MIC (Candida albicans): 50 µg/mL (≈ 127 µM); MIC (Aspergillus flavus): 150 µg/mL (≈ 382 µM); MIC (Aspergillus niger): 75 µg/mL (≈ 191 µM); MIC [24]: 100 µg/mL (≈ 255 µM)
